Screening data (PubChem BioAssay)
UBC13 polyUb: blocks human UBC13 polyubiquitin chain formation; TR-FRET; inhibition, % at 20 µM; 330,000 tested, 0.47% active; in the data active = inhibition above about 45%, passing the limit was not always enough
Target sequence (P61088 whole entry, looked up): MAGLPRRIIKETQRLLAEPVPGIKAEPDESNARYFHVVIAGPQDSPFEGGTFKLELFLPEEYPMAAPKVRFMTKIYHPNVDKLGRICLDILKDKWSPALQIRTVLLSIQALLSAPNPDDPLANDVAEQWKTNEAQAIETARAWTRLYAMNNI
UBC9 SUMO inh: blocks human SUMOylation mediated by UBC9; inhibition, % at 35 µM; P63279; 290,000 tested, 0.36% active; HTRF SUMOylation assay, SAE1/SAE2 + UBC9, in vitro; in the data active = inhibition above about 50%, passing the limit was not always enough
Target sequence (P63279 whole entry, looked up): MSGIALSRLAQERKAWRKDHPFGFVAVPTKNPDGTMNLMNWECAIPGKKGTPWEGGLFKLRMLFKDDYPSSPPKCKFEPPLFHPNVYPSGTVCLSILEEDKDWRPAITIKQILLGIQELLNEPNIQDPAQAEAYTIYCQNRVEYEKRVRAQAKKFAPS
ALR H2O2 inh: human ALR oxidase inhibition via reduced H2O2; P55789; purified ALR, DTT oxidation, H2O2 HRP-luminol luminescence; inhibition, % (no concentration beside the values); 290,000 tested, 3.8% active; AID 485317;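 active = mean replicate inhibition above about 79%, with every replicate also reaching it, limit read from the data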
Rin1-Abl PPI inh: blocks binding of human Rin1 to Abl; TR-FRET Rin1/Abl binding, biochemical; inhibition, % at 7.35 µM; 360,000 tested, 0.4% active; in the data active = inhibition above about 5%, passing the limit was not always enough
RBBP9 inh: inhibitors of human serine hydrolase RBBP9 | 220,000 tested, 0.2% active | recombinant RBBP9, FP-Rh probe fluorescence polarization | inhibition, % at 7.94 µM | O75884 | AID 1515;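 active = inhibition above the campaign mean of all tested compounds plus 3 SD, cut at about 14% in these data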;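 note: plate controls were DMSO wells with RBBP9 for no effect and wells lacking RBBP9 protein for full effect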
Target sequence (O75884 whole entry, looked up): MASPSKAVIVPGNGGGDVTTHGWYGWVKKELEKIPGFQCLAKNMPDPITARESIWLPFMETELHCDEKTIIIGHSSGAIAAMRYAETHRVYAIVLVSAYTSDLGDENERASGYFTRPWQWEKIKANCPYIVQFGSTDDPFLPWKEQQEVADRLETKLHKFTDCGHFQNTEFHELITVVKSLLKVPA
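System: RBBP9 protein / Quantity: 2.5 µM RBBP9 dispensing solution, before mixing / Also added: Serine-hydrolase probe FP-Rh, 375 nM pre-mixing / Dosing: 7.94 µM single dose, 0.794% DMSO / Timing: enzyme-compound preincubation 30 min, then probe labeling 45 min, 25 °C / Signal: FP readout at 525/598 nm / Controls: DMSO-treated enzyme wells and wells lacking RBBP9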
PREPL inhibitor: inhibits the human prolyl oligopeptidase-like enzyme; Q4J6C6; recombinant PREPL, fluorescence polarization activity-based probe; inhibition, % at 5.96 µM; 320,000 tested, 0.68% active; in the data active = inhibition above about 43%;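 note: 0% = enzyme with DMSO and 100% = wells lacking enzyme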
Active calls of the source: *; ? = inconclusive; . = not tested or not shown. Rows were chosen to be rich in hits. Some 4.3% of all compounds tested hit in one or more screens of this group.

SMILES	UBC13 polyUb	UBC9 SUMO inh	ALR H2O2 inh	Rin1-Abl PPI inh	RBBP9 inh	PREPL inhibitor
COc1ccc(SCCc2ccncc2)cc1	-6	7	93*	1	-6	-2
O=C(CSc1nc2ccccc2c(=O)n1Cc1ccccc1)Nc1ccc(Br)cc1C(=O)O	-5	2	97*	2	.	-2
O=C(O)/C=C\C(=O)NC1CCCCC1	-24	-11	-4	4	-3	-3
COc1cc(/C=N/NC(=O)CNc2n[nH]c(=O)[nH]c2=O)ccc1O	1	2	98*	0	1	-3
COc1ccccc1NC(=O)Nc1nc(CC(=O)Nc2cc(F)ccc2F)cs1	44	.	.	2	.	-2
O=C(N/C=N/O)C(c1ccccc1)c1ncc(C(F)(F)F)cc1Cl (stereo unspecified)	2	2	.	4	.	16
CCN(CC)c1ccc(/C=N/N=C(N)N)c(O)c1	-5	0	76*	-5	-9	18
COc1ccc(NC(=S)Nc2ncccc2C)cc1OC	3	10	83*	0	1	9
O=C1C(NS(=O)(=O)c2cccs2)=C(N2CCOCC2)C(=O)c2ccccc21	-71	32	.	-13	-11	15
Cc1cc(C)c2c(N)c(-c3nnc(SCc4ccc(Cl)cc4)n3C)sc2n1	10	6	-13	0	-3	20
O=C(NNc1ccc([N+](=O)[O-])cc1)Nc1ccccc1	-5	4	.	4	.	-1
COc1ccc(CN=Cc2c(C(=O)O)[nH]c3ccccc23)cc1	2	13	1	3	-3	-1
CN(C(=O)CSc1nnc(COc2ccccc2F)n1N)C1CCS(=O)(=O)C1 (stereo unspecified)	4	.	-24	5	.	17
O=C1COc2ccc(-c3csc(NCC4CCCO4)n3)cc2N1 (stereo unspecified)	-5	4	87*	-6	3	17
CCN(CC)c1ccc(/C=N/NC(=S)NC)c(O)c1	9	-11	98*	2	-1	1
O=C1OC(c2ccccc2)=C/C1=C/N1CCCCC1	-3	36	85*	-3	-4	8
CCC(=O)N/C(=N/c1nc(C)cc(C)n1)Nc1ccccc1	0	14	1	-1	-2	4
Cc1cccc(Nc2nnc(SCC(=O)Nc3ccc(C(=O)O)cc3)s2)c1	6	4	94*	1	-12	11
CS(=O)(=O)c1cc(C(=O)O)cc(NCc2ccccc2)c1Oc1ccccc1	.	.	.	-2	.	.
Oc1ccccc1/C=N/n1c(-c2ccccc2)n[nH]c1=S	-2	13	98*	-2	.	6
Cc1c(Br)c(=O)oc2c(Br)c(O)c(O)cc12	.	6	98*	-1	1	32
CC1=NN(C(N)=S)C(=O)C1N=Nc1ccc(O)cc1 (stereo unspecified)	-64	9	.	-8	0	.
COc1cccc(OC)c1C(=O)N1CCN=C1SCc1cccnc1	4	19	99*	2	-4	-8
Cc1ccc(C(=O)CSC2=NC(N)=C(C#N)C3(CCCCC3)C2C(N)=O)cc1 (stereo unspecified)	4	-10	97*	-3	-7	15
CCCCCCc1c(C)nc(-n2[nH]c(C)c(CCO)c2=O)[nH]c1=O	-20	-43	86*	1	-15	8
SMILES	UBC13 polyUb	UBC9 SUMO inh	ALR H2O2 inh	Rin1-Abl PPI inh	RBBP9 inh	PREPL inhibitor
CCc1ccc(N/C(=N/c2nc(C)cc(C)n2)NC(C)=O)cc1	0	0	5	4	.	4
N#Cc1c(Cl)nc2c(c1C#N)CCCC2	10	0	97*	0	-7	-8
COCc1cc(C)nc(OCC(=O)N/N=C/c2ccc(O)cc2)c1C#N	-6	8	99*	0	-7	20
O=C(CCCC1=NS(=O)(=O)c2ccccc2N1)N1CCN(c2ccc(Cl)cc2)CC1	-6	-14	96*	3	-10	23
C/C(=N\NC(=O)c1ccccc1Br)c1ccc(N2CCOCC2)cc1	-2	1	13	-5	-1	-6
O=C(CSc1nncc2ccccc12)Nc1ccc(C(=O)O)cc1	27	1	100*	0	.	7
O=C(Cc1ccc(NC2=NC3CS(=O)(=O)CC3S2)cc1)NCc1ccccc1 (stereo unspecified)	2	-12	-4	-1	.	2
Cc1oc(-c2ccccc2F)nc1CN1CCC(C(=O)NC2CCCCCCC2)CC1	.	22	.	-1	-4	.
O=[N+]([O-])c1cccc(CSC2=NCCN2S(=O)(=O)c2ccccc2)c1	-5	14	?	-1	.	7
CN1CCN(c2ccc(NC(=O)c3ccc(Cl)cc3)cn2)CC1	1	19	94*	-6	0	4
O=C(c1ccc(-c2ccc([N+](=O)[O-])cc2)o1)N1CCCCC1	-6	24	1	-1	-3	7
COC(=O)CCC(=O)OC1(C)C(=O)C2=CN(CCCOC(C)C)C(c3ccc(OC)cc3)=CC2=C(Br)C1=O (stereo unspecified)	-87	5	.	-4	.	33
CCn1c(CCn2c3ccccc3c3ccccc32)n[nH]c1=S	4	-9	88*	5	-3	7
Cc1cc(C)c(NC(=O)CCc2c(C)noc2C)c(C)c1	13	.	-1	-3	.	5
COc1cccc(CN2CCNC(=O)C2CC(=O)NCc2cc(C(C)C)no2)c1 (stereo unspecified)	2	-5	1	1	8	5
CN(CC(=O)Nc1ccccc1N1CCOCC1)S(=O)(=O)c1ccc(Cl)cc1	5	20	-3	4	-3	2
CC1=C/C(=N\OS(=O)(=O)c2ccccc2)C(C(C)C)=CC1=O	.	0	98*	-4	-5	-13
COc1ccccc1-n1c(SCC(=O)Nc2ccccc2C)nc(O)cc1=O	2	8	10	-1	3	-4
COc1ccccc1NCCC(=O)OCC(=O)NC1CCCCC1	0	-10	99*	1	-2	6
COc1ccc(CNC(=O)CN2C(=O)COc3ccc(S(=O)(=O)N4CCOCC4)cc32)cc1	2	.	-4	-1	.	3
CC(=O)c1ccccc1NC(=O)CSCc1nc2sc(C)c(C)c2c(=O)[nH]1	-3	.	.	-2	.	.
COc1cnn(-c2ccccc2)c(=O)c1SCc1ccc(Cl)cc1Cl	3	-1	98*	-2	-3	8
COCCCNc1nc(N)c([N+](=O)[O-])c(Nc2cc(OC)ccc2OC)n1	-6	2	0	-1	-4	-2
CN(CCc1ccccc1)C(=O)c1ccc(NC(=O)Cc2cccc(NC(=O)C3CCN(C(=O)C4CCC4)CC3)c2)cc1	.	.	.	-3	.	.
COc1ccc(N2CCN(C(C)C(=O)N(C)Cc3ccccc3)CC2)cc1 (stereo unspecified)	-6	6	96*	-1	.	18
C=CCOc1ccccc1CNc1ccc2[nH]c(=O)[nH]c2c1	1	16	99*	2	1	4
CC(C)Cn1c(-c2ccc(Br)cc2)c[nH]c1=S	-4	-2	97*	-1	-1	16
CCn1c2ccccc2c2cc(/C=C(/C#N)C(N)=S)ccc21	.	.	.	-6	.	.
COC(=O)Nc1ccc2c(c1)Nc1ccccc1CC2	10	-18	98*	-2	.	6
